Assay [1] has as its system THP-1. Put plainly: Cytotoxicity against human THP1 cells after 48 hrs by sulforhodamine B assay. It counts as functional, cell-based. Conditions: THP-1, 48 h. Summed up: (§1)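 Sulforhodamine B assay on NCI-sourced cells in RPMI-1640/10% FCS, seeded at 1×10^5 cells/ml and left 24 h, then serial dilutions of 2×10^-2 M DMSO stocks in gentamycin medium added for 48 h (37 °C, 5% CO2). Cells fixed with cold TCA, SRB dye dissolved in Tris pH 10.4, OD read at 540 nm. IC50 is the concentration inhibiting 50% of cell viability.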
On the technique in general: Sulforhodamine B stains cellular protein and so reports cell mass.

The subject of a further assay is HeLa. The experiment in a line: Cytotoxicity against human HeLa cells after 48 hrs by sulforhodamine B assay. It counts as functional, cell-based.
For assay [2], the system named is HEp-2. Put plainly: Cytotoxicity against human Hep2 cells assessed as cell growth inhibition at 10 uM after 48 hrs by sulforhodamine B assay. In kind it is functional. The settings on record: HEp-2, 48 h, read-out: GI. The gist of the method:
(§2)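 Cell lines from NCI, grown in RPMI-1640 (2 mM glutamine, pH 7.4, 10% fetal calf serum, penicillin) at 37 °C, 5% CO2, 90% RH, viability >98% by trypan blue. 1×10^5 cells/ml seeded, grown 24 h, then compound added at 10 or 100 µM (DMSO stocks diluted in medium with gentamycin) for 48 h. TCA fixation, SRB staining, OD 540 nm; % growth inhibition versus untreated growth, blank-subtracted.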

The subject of assay [3] is A549. Put plainly: Cytotoxicity against human A549 cells assessed as cell growth inhibition at 100 uM after 48 hrs by sulforhodamine B assay. Conditions: A549, 48 h, read-out: GI. In kind it is functional. Summed up: as §2
The test system of assay [4] is HCT-15. Put plainly: Cytotoxicity against human HCT15 cells after 48 hrs by sulforhodamine B assay. In kind it is functional, cell-based. The settings on record: HCT-15, 48 h. The gist of the method: as §1
In assay [5] the test system is THP-1. The experiment in a line: Cytotoxicity against human THP1 cells assessed as cell growth inhibition at 100 uM after 48 hrs by sulforhodamine B assay. In kind it is functional. The settings on record: THP-1, 48 h, read-out: GI. Summed up:
as §2

For assay [6], the system named is HCT-15. The experiment in a line: Cytotoxicity against human HCT15 cells assessed as cell growth inhibition at 10 uM after 48 hrs by sulforhodamine B assay. In kind it is functional. The settings on record: HCT-15, 48 h, read-out: GI. Summed up: as §2
Assay [7] concerns HCT-15. Put plainly: Cytotoxicity against human HCT15 cells assessed as cell growth inhibition at 100 uM after 48 hrs by sulforhodamine B assay. In kind it is functional. Conditions: HCT-15, 48 h, read-out: GI. The gist of the method:
as §2

For assay [8], the system named is A549. The experiment in a line: Cytotoxicity against human A549 cells assessed as cell growth inhibition at 10 uM after 48 hrs by sulforhodamine B assay. Conditions: A549, 48 h, read-out: GI. It counts as functional. Summed up: as §2
For a further assay, the system named is PC-3. The experiment in a line: Cytotoxicity against human PC3 cells after 48 hrs by sulforhodamine B assay. In kind it is functional, cell-based. Conditions: PC-3, 48 h.
For assay [9], the system named is A549. The experiment in a line: Cytotoxicity against human A549 cells after 48 hrs by sulforhodamine B assay. In kind it is functional, cell-based. Conditions: A549, 48 h. Summed up:
as §1

Assay [10] concerns THP-1. Put plainly: Cytotoxicity against human THP1 cells assessed as cell growth inhibition at 10 uM after 48 hrs by sulforhodamine B assay. It counts as functional. Conditions: THP-1, 48 h, read-out: GI. Summed up: as §2
For a further assay, the system named is COLO 205. The experiment in a line: Cytotoxicity against human COLO205 cells after 48 hrs by sulforhodamine B assay. In kind it is functional, cell-based. The settings on record: COLO 205, 48 h.
Assay [11] deals with HEp-2. Put plainly: Cytotoxicity against human Hep2 cells assessed as cell growth inhibition at 100 uM after 48 hrs by sulforhodamine B assay. In kind it is functional. The settings on record: HEp-2, 48 h, read-out: GI. Summed up:
as §2

Assay [12] has as its system A549. Put plainly: Cytotoxicity against human A549 cells assessed as cell growth inhibition at 1 uM after 48 hrs by sulforhodamine B assay. In kind it is functional. The settings on record: A549, 48 h, read-out: GI.
In assay [13] the test system is THP-1. The experiment in a line: Cytotoxicity against human THP1 cells assessed as cell growth inhibition at 1 uM after 48 hrs by sulforhodamine B assay. It counts as functional. The settings on record: THP-1, 48 h, read-out: GI.
Assay [14] has as its system HCT-15. The experiment in a line: Cytotoxicity against human HCT15 cells assessed as cell growth inhibition at 1 uM after 48 hrs by sulforhodamine B assay. In kind it is functional. Conditions: HCT-15, 48 h, read-out: GI. Summed up: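 NCI-sourced cells in RPMI-1640 (2 mM glutamine, 10% FCS, penicillin), >98% trypan-blue viable, seeded at 1 × 10^5 cells/ml and grown 24 h (37 °C, 5% CO2). DMSO stocks diluted in medium with gentamycin; 48 h exposure. TCA fixation 1 h at 4 °C, 0.4% SRB stain 30 min, dye dissolved in Tris pH 10.4, OD 540 nm. Blank-subtracted; inhibition relative to untreated growth (100%).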

The test system of assay [15] is HEp-2. Put plainly: Cytotoxicity against human Hep2 cells assessed as cell growth inhibition at 1 uM after 48 hrs by sulforhodamine B assay. In kind it is functional. The settings on record: HEp-2, 48 h, read-out: GI.

Experimental findings from ChEMBL document CHEMBL1772942, “Synthesis and in vitro cytotoxic evaluation of N-alkylbromo and N-alkylphthalimido-isatins” (Bioorg Med Chem Lett, 2011) are described below.

Broadly, the IC50 is the concentration that gives 50% inhibition.

Consider `O=C1C(=O)N(CCCBr)c2ccccc21`, for which the concentration for half-maximal inhibition (IC50) in the assay with THP-1 [1] was over 100 µM; with HeLa, 7.77 µM; in the assay with HCT-15 [4], 13.8 µM; in the assay on PC-3, 15.3 µM; in the assay on A549 [9], over 100 µM; with COLO 205 it was over 100 µM. The inhibition of growth at 10 µM in the assay on HEp-2 [2] worked out at 36%; with HCT-15 [6] it was 59%; in the assay on A549 [8], 0%; with THP-1 [10] it was 80%. The inhibition of growth at 100 µM came to 37% in the assay on A549 [3], 95% with THP-1 [5], 93% with HCT-15 [7] and 93% in the assay with HEp-2 [11].
Regarding `O=C1C(=O)N(CCCCBr)c2ccccc21`, the IC50 with THP-1 [1] is 12.4 µM; with HeLa it was 4.57 µM; in the assay on HCT-15 [4], 11.8 µM; in the assay with PC-3, 10.9 µM; in the assay with A549 [9], over 100 µM; in the assay with COLO 205, 54.2 µM. Moreover, the inhibition of growth at 10 µM with HEp-2 [2] was 33%; in the assay with HCT-15 [6], 62%; in the assay with A549 [8], 30%; in the assay with THP-1 [10], 90%. Moreover, the inhibition of growth at 100 µM was 49% in the assay on A549 [3], 90% in the assay with THP-1 [5], 88% in the assay on HCT-15 [7] and 68% with HEp-2 [11].
In the case of `O=C1C(=O)N(CCCCCBr)c2ccccc21`, the IC50 was 42.3 µM in the assay on THP-1 [1]; 5.49 µM in the assay with HeLa; 8.46 µM with HCT-15 [4]; 11.5 µM in the assay with PC-3; over 100 µM in the assay with A549 [9]; over 100 µM in the assay with COLO 205. Further, the inhibition of growth at 10 µM in the assay with HEp-2 [2] turned out to be 40%; with HCT-15 [6], 62%; in the assay with A549 [8], 0%; in the assay with THP-1 [10], 85%. The inhibition of growth at 100 µM with A549 [3] came out at 40%; in the assay with THP-1 [5], 91%; in the assay with HCT-15 [7], 91%; in the assay on HEp-2 [11], 81%.
Take `O=C1C(=O)N(CCCCCCBr)c2ccccc21`: the IC50 in the assay with THP-1 [1] was 26.5 µM; in the assay on HeLa, 12 µM; with HCT-15 [4], 12.4 µM; in the assay on PC-3, 11.7 µM; with A549 [9] it was over 100 µM; in the assay with COLO 205, over 100 µM. For the same compound, the inhibition of growth at 10 µM in the assay on HEp-2 [2] was 48%; in the assay with HCT-15 [6] it was 67%; with A549 [8] it was 0%; in the assay on THP-1 [10], 94%. In addition, the inhibition of growth at 100 µM with A549 [3] is 53%; in the assay on THP-1 [5], 93%; with HCT-15 [7], 95%; with HEp-2 [11] it was 86%.
For the compound `O=C1C(=O)N(CCN2C(=O)c3ccccc3C2=O)c2ccccc21`, the inhibition of growth at 10 µM stood at 10% in the assay on HEp-2 [2], 3% in the assay on HCT-15 [6], 18% with A549 [8] and 9% in the assay on THP-1 [10]. The inhibition of growth at 100 µM in the assay with A549 [3] was found to be 43%; in the assay on THP-1 [5], 96%; in the assay on HCT-15 [7], 86%; in the assay with HEp-2 [11] it was 68%.
Consider `O=C1C(=O)N(CCCN2C(=O)c3ccccc3C2=O)c2ccccc21`, for which the inhibition of growth at 10 µM with HEp-2 [2] was 11%; in the assay on HCT-15 [6], 1%; with A549 [8], 0%; in the assay with THP-1 [10], 8%. Moreover, the inhibition of growth at 100 µM was 1% in the assay on A549 [3], 96% with THP-1 [5], 58% in the assay on HCT-15 [7] and 30% in the assay on HEp-2 [11].
For `O=C1C(=O)N(CCCCN2C(=O)c3ccccc3C2=O)c2ccccc21`, the inhibition of growth at 10 µM stood at 15% in the assay with HEp-2 [2], 4% in the assay with HCT-15 [6], 0% in the assay on A549 [8] and 44% with THP-1 [10]. In addition, the inhibition of growth at 100 µM in the assay on A549 [3] came out at 36%; with THP-1 [5], 92%; with HCT-15 [7], 89%; in the assay on HEp-2 [11], 73%.
Consider `O=C1C(=O)N(CCCCCN2C(=O)c3ccccc3C2=O)c2ccccc21`, for which the inhibition of growth at 10 µM in the assay with HEp-2 [2] worked out at 10%; in the assay with HCT-15 [6], 9%; in the assay on A549 [8], 4%; in the assay on THP-1 [10], 60%. The inhibition of growth at 100 µM with A549 [3] was 36%; in the assay with THP-1 [5], 93%; with HCT-15 [7], 97%; in the assay with HEp-2 [11], 85%.
For the compound `O=C1C(=O)N(CCCCCCN2C(=O)c3ccccc3C2=O)c2ccccc21`, the IC50 was over 100 µM with THP-1 [1]; 8.82 µM in the assay with HeLa; 9.73 µM with HCT-15 [4]; 12.8 µM with PC-3; over 100 µM with A549 [9]; over 100 µM with COLO 205. Further, the inhibition of growth at 10 µM in the assay with HEp-2 [2] is 39%; with HCT-15 [6], 49%; in the assay on A549 [8], 0%; in the assay with THP-1 [10], 96%. For the same compound, the inhibition of growth at 100 µM in the assay with A549 [3] turned out to be 14%; in the assay on THP-1 [5], 95%; with HCT-15 [7], 91%; in the assay with HEp-2 [11] it was 90%.
`O=C1C(=O)N(CCBr)c2ccccc21`: the inhibition of growth at 10 µM with HEp-2 [2] was 14%; in the assay on HCT-15 [6], 4%; in the assay on A549 [8] it was 38%; in the assay on THP-1 [10], 14%. Besides, the inhibition of growth at 100 µM in the assay on A549 [3] was found to be 44%; in the assay with THP-1 [5], 96%; in the assay on HCT-15 [7], 89%; in the assay on HEp-2 [11], 71%.
Regarding `COc1cccc2c1C(=O)c1c(O)c3c(c(O)c1C2=O)C[C@@](O)(C(=O)CO)C[C@@H]3O[C@H]1C[C@H](N)[C@H](O)[C@H](C)O1` [DOXORUBICIN], the inhibition of growth at 1 µM with A549 [12] turned out to be 55%; in the assay with THP-1 [13], 96%.
`O=c1[nH]cc(F)c(=O)[nH]1` [FLUOROURACIL]: in the assay with HCT-15 [14], the inhibition of growth at 1 µM came to 31%.
Take `CO[C@@]12[C@H](COC(N)=O)C3=C(C(=O)C(C)=C(N)C3=O)N1C[C@@H]1N[C@@H]12` [MITOMYCIN]: the inhibition of growth at 1 µM in the assay with HEp-2 [15] was 31%.
